Data set [1] is described as follows: Unbound brain concentration in amphetamine-induced C57BL/6J mouse model of hyperlocomotion at 1 mg/kg, sc measured after 1 hr. The format is ADME, organism-based. Conditions: in vivo; call rule not given here. The procedure, abridged: (§1)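 Satellite PK animals from the mouse aLMA study, N=2/dose. Dosed subcutaneously with a solution in 5/15/80 DMSO/Solutol/water. Plasma and brain were sampled at T = 1 h.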

A short description of data set [2]: Toxicity in dog assessed as induction of loose stool at 3 mg/kg, po using spray-dried dispersion formulation. The class given is organism-based, Canis lupus familiaris. As to conditions: in vivo.
Data set [3] can be described thus: fCmax in rat at 3 mg/kg, po administered for 14 days. The class given is ADME, organism-based. As to conditions: in vivo, 336 h, time 14 day. An outline of the steps: (§2)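 2-week repeat oral dosing in rats, 0.5% methylcellulose formulation; N=4/sex/dose; doses 3, 10, 30 (males)/15 (females) mg/kg; unbound exposures reported per dose and sex.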
Data set [4] can be described thus: Toxicity in dog assessed as induction of loose stool at 0.3 mg/kg, po using spray-dried dispersion formulation. The class given is organism-based, Canis lupus familiaris. As to conditions: in vivo.
Data set [5] in a line: Unbound plasma concentration in scopolamine-induced Wistar rat model at 1 mg/kg, po measured after 1 hr. The class given is ADME, organism-based. Conditions: in vivo. The procedure, abridged: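 Plasma sampled 1 h after oral dosing in satellite animals (N=2/dose) given the same dosing solution as the water-maze study (suspension in 0.5% methylcellulose in water); unbound concentration reported as the group average.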

Data set [6] can be described thus: Toxicity in female rat assessed as increase in food intake at 15 mg/kg, po administered for 14 days. The format is organism-based. Conditions: in vivo, 336 h, time 14 day. An outline of the steps:
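Two-week repeat-dose toxicity study in rats. Oral dosing in 0.5% methylcellulose at 3, 10, 30 (males)/15 (females) mg/kg, N=4/sex/dose. Food intake, body weight gain and histopathology were assessed.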

The nature of data set [7]: fCmax in rat at 10 mg/kg, po administered for 14 days. Conditions: in vivo, 336 h, time 14 day. The class given is ADME, organism-based. The procedure, abridged: as §2
The nature of data set [8]: Toxicity in male Beagle dog assessed as decrease in RR interval at 3 mg/kg, po administered as single dose observed upto 9 hrs post last dose by telemetry. Conditions: in vivo. The class given is organism-based, Canis lupus familiaris. The procedure, abridged:
(§3)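 Crossover telemetry study in dogs at three oral doses (0.3, 1 and 3 mg/kg), N=4. Endpoints were blood pressure, maximum systolic left ventricular pressure, LV +dP/dt max, activity, heart rate, and RR, QT and QTc intervals, followed up to 9 h post dose.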

A short description of data set [9]: fCmax in dog at 3 mg/kg, po using spray-dried dispersion formulation. Conditions: in vivo. The format is ADME, organism-based, Canis lupus familiaris.
Data set [10] can be described thus: Unbound plasma concentration in amphetamine-induced C57BL/6J mouse model of hyperlocomotion at 0.32 mg/kg, sc measured after 1 hr. The class given is ADME, organism-based. As to conditions: in vivo. An outline of the steps:
as §1

The nature of data set [11]: Ratio of fAUC in brain to plasma of scopolamine-induced Wistar rat model at 0.1 mg/kg, po measured after 1 hr. The format is ADME, organism-based. Conditions: brain and plasma, read-out: Ratio AUC.
The nature of data set [12]: Toxicity in male Beagle dog assessed as change in CV end points at 0.3 mg/kg, po by telemetry. The format is organism-based, Canis lupus familiaris. Conditions: in vivo. The procedure, abridged:
as §3

The target of data set [13] is cGMP-dependent 3',5'-cyclic phosphodiesterase (Homo sapiens, UniProt O00408). Description: Inhibition of PDE2A (unknown origin).
cGMP-dependent 3',5'-cyclic phosphodiesterase, sequence (O00408 whole entry): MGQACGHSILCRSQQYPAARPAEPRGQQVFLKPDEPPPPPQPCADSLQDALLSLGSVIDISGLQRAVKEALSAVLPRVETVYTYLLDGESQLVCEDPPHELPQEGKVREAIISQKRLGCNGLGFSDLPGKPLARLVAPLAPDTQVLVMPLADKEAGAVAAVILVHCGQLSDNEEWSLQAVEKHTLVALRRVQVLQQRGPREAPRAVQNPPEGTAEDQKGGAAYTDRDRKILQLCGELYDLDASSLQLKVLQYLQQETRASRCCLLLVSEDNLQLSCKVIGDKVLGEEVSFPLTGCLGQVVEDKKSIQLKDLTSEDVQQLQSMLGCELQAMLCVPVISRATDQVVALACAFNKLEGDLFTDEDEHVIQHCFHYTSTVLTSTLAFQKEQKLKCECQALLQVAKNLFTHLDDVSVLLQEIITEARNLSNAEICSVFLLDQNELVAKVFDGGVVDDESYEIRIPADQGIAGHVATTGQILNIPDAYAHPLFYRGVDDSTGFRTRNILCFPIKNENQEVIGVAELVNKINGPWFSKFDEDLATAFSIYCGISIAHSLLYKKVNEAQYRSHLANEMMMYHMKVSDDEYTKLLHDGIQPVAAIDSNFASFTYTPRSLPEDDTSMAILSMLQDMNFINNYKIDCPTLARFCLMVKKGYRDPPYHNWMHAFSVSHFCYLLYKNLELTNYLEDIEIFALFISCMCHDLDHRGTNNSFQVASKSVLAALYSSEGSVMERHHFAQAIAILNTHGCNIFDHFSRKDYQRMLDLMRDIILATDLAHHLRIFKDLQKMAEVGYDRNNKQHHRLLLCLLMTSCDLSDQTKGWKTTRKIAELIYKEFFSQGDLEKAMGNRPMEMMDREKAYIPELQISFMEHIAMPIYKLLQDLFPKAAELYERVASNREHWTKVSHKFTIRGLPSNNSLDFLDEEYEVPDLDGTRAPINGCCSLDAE
Data set [14] addresses Muscarinic acetylcholine receptor M3 (Homo sapiens, UniProt P20309). Description: Agonist activity at human recombinant muscarinic M3 receptor stably expressed in CHO cells assessed as increase in intracellular calcium level up to 10 uM incubated for 10 mins by Fluo-8AM dye based FLIPR TETRA method. The format is cell-based.
For data set [15], the target named is T1, Muscarinic acetylcholine receptor M4 (Homo sapiens, UniProt P08173).
T1 sequence (P08173 whole entry): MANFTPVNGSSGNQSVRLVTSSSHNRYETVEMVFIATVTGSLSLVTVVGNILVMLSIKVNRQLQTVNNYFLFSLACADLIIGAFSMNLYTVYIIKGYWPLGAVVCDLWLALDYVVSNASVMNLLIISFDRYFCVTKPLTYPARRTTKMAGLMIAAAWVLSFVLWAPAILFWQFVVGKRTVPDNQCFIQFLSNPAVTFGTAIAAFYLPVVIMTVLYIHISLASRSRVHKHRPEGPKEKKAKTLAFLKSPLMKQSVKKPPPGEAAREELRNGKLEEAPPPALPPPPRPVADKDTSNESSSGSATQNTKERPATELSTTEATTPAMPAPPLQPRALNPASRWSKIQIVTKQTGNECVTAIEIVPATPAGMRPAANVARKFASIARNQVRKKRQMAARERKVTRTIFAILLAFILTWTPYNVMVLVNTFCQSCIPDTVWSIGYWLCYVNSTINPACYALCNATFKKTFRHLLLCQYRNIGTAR
Description: Positive allosteric modulation of human recombinant muscarinic M4 receptor stably expressed in HEK cells assessed as increase in ACh-induced cAMP accumulation up to 10 uM measured after 10 mins by GloSensor cAMP Assay. The format is cell-based.

A short description of data set [16]: Unbound brain concentration in amphetamine-induced C57BL/6J mouse model of hyperlocomotion at 0.32 mg/kg, sc measured after 1 hr. The class given is ADME, organism-based. As to conditions: in vivo. The procedure, abridged:
as §1

Data set [17] is described as follows: fAUC (0 to 24 hrs) in rat at 30 mg/kg, po administered for 14 days. The class given is ADME, organism-based. Conditions: in vivo, 336 h, time 14 day. The procedure, abridged: as §2
The nature of data set [18]: Clearance in rat at 1 mg/kg, iv administered as single bolus dose. The class given is ADME, organism-based. As to conditions: in vivo.
Data set [19] is described as follows: Toxicity in dog assessed as side-to-side head movements at 45 mg/kg, po using spray-dried dispersion formulation measured after 45 mins. The class given is organism-based, Canis lupus familiaris. As to conditions: in vivo, 0.75 h.
For data set [20], the target named is T2, Muscarinic acetylcholine receptor M1 (Homo sapiens, UniProt P11229).
T2 sequence (P11229 whole entry): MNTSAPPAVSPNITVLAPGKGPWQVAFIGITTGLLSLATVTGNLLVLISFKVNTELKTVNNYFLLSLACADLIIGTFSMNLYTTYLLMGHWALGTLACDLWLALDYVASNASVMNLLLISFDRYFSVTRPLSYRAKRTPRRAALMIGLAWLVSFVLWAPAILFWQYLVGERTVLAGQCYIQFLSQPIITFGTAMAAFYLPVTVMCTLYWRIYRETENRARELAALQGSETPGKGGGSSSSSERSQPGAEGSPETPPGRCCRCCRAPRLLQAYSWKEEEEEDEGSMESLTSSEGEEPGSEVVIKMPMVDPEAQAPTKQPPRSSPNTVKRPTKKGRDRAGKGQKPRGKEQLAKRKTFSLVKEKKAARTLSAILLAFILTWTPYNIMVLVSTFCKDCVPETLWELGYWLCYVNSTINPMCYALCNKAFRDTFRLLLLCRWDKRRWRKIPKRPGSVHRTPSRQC
The data set can be described thus: Positive allosteric modulation of muscarinic M1 receptor (unknown origin) assessed as increase in Ach-induced recruitment of beta-arrestin by Path Hunter assay. The class given is cell-based, CHO.

Data set [21] in a line: fAUC (0 to 24 hrs) in dog at 5 mg/kg, po using spray-dried dispersion formulation. Conditions: in vivo. The format is ADME, organism-based, Canis lupus familiaris.

Muscarinic acetylcholine receptor M3, sequence (P20309 whole entry): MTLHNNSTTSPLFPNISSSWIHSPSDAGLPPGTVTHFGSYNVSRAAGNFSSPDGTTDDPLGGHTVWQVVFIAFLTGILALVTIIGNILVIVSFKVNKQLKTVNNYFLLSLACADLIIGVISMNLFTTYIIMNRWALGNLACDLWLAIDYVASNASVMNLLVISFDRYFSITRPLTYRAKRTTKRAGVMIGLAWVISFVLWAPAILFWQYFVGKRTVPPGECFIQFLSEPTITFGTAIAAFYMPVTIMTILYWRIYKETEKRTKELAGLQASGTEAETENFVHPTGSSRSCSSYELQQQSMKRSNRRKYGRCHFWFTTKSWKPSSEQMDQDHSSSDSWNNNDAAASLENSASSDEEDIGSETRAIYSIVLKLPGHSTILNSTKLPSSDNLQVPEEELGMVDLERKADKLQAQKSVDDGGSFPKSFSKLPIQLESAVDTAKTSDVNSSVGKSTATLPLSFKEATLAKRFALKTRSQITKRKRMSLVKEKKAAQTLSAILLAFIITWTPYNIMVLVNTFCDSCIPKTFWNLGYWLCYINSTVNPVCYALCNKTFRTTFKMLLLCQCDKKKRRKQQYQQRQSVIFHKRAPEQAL

In the case of `Cc1cnc(C(=O)N[C@H]2CCOC[C@@H]2O)cc1Cc1ccc(-c2cscn2)cc1`, the “Drug uptake(free)” value in data set [1] came out at 18.5 nM; in data set [16], 6.38 nM. In addition, the Activity result is reported as “Toxic” in [2]; “Toxic” in data set [4]; “Non-Toxic” in data set [6]; “Toxic” in data set [8]; “Non-Toxic” in [12]; “Not Active” in [14]. Besides, the Activity result is recorded as “Not Active” in [15] and “Toxic” in [19]. The fCmax in data set [3] was 195 nM; in data set [7], 562 nM; in data set [9], 568 nM. For the same compound, the “Cp(f)” value in [5] is listed as 19.6 nM; in data set [10] it was 23.4 nM. The Kp uu at 1 h in [11] was found to be 0.34. Also, the IC50 (in general, the point on the concentration scale where inhibition reaches its midpoint) in data set [13] stood at 3090 nM. The fAUC in [17] was 13.211 µM·h; in data set [21], 5.861 µM·h. Also, the clearance (in general, a measure of how efficiently the substance is removed, as volume per time) in data set [18] came to 3.29 mL/min/kg. Besides, the EC50 – broadly, the concentration that produces a half-maximal response – in [20] turned out to be 365 nM.

The record behind these values is ChEMBL document CHEMBL4715734, “Discovery of the Potent and Selective M1 PAM-Agonist N-[(3R,4S)-3-Hydroxytetrahydro-2H-pyran-4-yl]-5-methyl-4-[4-(1,3-thiazol-4-yl)benzyl]pyridine-2-carboxamide (PF-06767832): Evaluation of Efficacy and Cholinergic Side Effects” (J Med Chem, 2016).
